According to publication PMC8286641 (European Journal of Drug Metabolism and Pharmacokinetics, 2021):

What was measured:
ENT1 [1] = molecular target: T1, ENT1 (Homo sapiens, UniProt Q99808); test: Inhibition of ENT1-mediated [3H]-uridine uptake in HAP1 ENT2-KO cells; assay type: cell-based; settings: 10 µM TKI; for % inhibition of ENT1 activity (mean ± SD): HAP1-ENT2 KO cells, [3H]-uridine uptake 5 min at 37 °C; for ENT1 inhibitor class / Effect on ENT1 activity (in words): HAP1 ENT2-KO cells
T1 sequence (Q99808 1-456): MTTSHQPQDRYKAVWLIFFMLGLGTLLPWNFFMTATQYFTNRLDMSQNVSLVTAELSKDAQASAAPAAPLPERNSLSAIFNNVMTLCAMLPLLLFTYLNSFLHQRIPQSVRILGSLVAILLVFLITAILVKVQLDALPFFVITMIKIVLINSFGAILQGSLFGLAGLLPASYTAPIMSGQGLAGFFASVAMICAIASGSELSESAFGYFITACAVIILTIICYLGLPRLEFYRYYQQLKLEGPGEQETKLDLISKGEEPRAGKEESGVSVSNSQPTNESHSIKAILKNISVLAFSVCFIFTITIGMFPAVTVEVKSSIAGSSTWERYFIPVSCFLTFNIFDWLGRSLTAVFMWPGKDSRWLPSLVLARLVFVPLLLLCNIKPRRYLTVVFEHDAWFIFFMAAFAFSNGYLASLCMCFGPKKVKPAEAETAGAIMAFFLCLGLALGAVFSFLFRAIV

ENT1 [2] = molecular target: T1, ENT1; test: Prediction of in vivo ENT1 inhibition; settings: predicted if Imax,u/IC50 ≥ 0.1
Summary of the method: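 Unbound peak plasma level (Imax,u) was obtained from literature Cmax and unbound fraction and divided by in vitro ENT1 IC50. Inhibition was predicted when the ratio was ≥ 0.1, following FDA drug-interaction guidance.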

[3] = plasma; ref 43-47 (Reference column, one per TKI); cited from earlier work
[4] = Maximum plasma concentration of TKIs; assay type: in vivo; settings: from Cmax and fu

SMILES	% inhibition of ENT1 activity (mean ± SD) (ENT1 [1]) [%]	Predicted in vivo inhibition (ENT1 [2])	Imax,u (maximum unbound plasma concentration) [4] [nM]	ENT1 inhibitor class (ENT1 [1])	Effect on ENT1 activity (in words) (ENT1 [1])	fu (unbound fraction) [3]
C[C@@H]1CCN(C(=O)CC#N)C[C@@H]1N(C)c1ncnc2[nH]ccc12 [Tofacitinib, tofacitinib]	4.8 ± 8.3				failed to significantly alter ENT1 activity	
COc1cc2nccc(Oc3ccc(NC(=O)NC4CC4)c(Cl)c3)c2cc1C(N)=O [Lenvatinib, lenvatinib]	63.1 ± 5.9	No		potent (inhibit ENT1 by more than 60%)		0.016
C[C@@H](Oc1cc(-c2cnn(C3CCNCC3)c2)cnc1N)c1c(Cl)ccc(F)c1Cl [Crizotinib, crizotinib]	34.7 ± 2.7			weak (decreased ENT1 activity by less than 35% and can thus be considered as weak ENT1 inhibitors)	only modestly decrease ENT1 activity	
C=CC(=O)N1CCC[C@@H](n2nc(-c3ccc(Oc4ccccc4)cc3)c3c(N)ncnc32)C1 [Ibrutinib, ibrutinib]	72.7 ± 1.1	No	9.56	potent (inhibit ENT1 by more than 60%)		
CC#CC(=O)N1CCC[C@H]1c1nc(-c2ccc(C(=O)Nc3ccccn3)cc2)c2c(N)nccn12 [Acalabrutinib, acalabrutinib]	42.6 ± 10.4			moderate (inhibit ENT1 activity by more than 35% but less than 60%)		
COc1cc2nccc(Oc3ccc(NC(=O)C4(C(=O)Nc5ccc(F)cc5)CC4)cc3)c2cc1OC [Cabozantinib, cabozantinib]	48.8 ± 2.5			moderate (inhibit ENT1 activity by more than 35% but less than 60%)		
C=CC(=O)Nc1cc(Nc2nccc(-c3cn(C)c4ccccc34)n2)c(OC)cc1N(C)CCN(C)C [Osimertinib, osimertinib]	32.3 ± 11.3			weak (decreased ENT1 activity by less than 35% and can thus be considered as weak ENT1 inhibitors)		
Cc1cc(Nc2ncc(Cl)c(Nc3ccccc3S(=O)(=O)C(C)C)n2)c(OC(C)C)cc1C1CCNCC1 [Ceritinib, ceritinib]	26.3 ± 1.7			weak (decreased ENT1 activity by less than 35% and can thus be considered as weak ENT1 inhibitors)	only modestly decrease ENT1 activity	
CCOc1cc2ncc(C#N)c(Nc3ccc(OCc4ccccn4)c(Cl)c3)c2cc1NC(=O)/C=C/CN(C)C [Neratinib, neratinib]	61.0 ± 8.5	No	1.46	potent (inhibit ENT1 by more than 60%)		0.01

Further lines, with some results ahead:

% inhibition of ENT1 activity (mean ± SD) (ENT1 [1]) [%]	Predicted in vivo inhibition (ENT1 [2])	Imax,u (maximum unbound plasma concentration) [4] [nM]	SMILES	ENT1 inhibitor class (ENT1 [1])	Effect on ENT1 activity (in words) (ENT1 [1])	fu (unbound fraction) [3]
22.9 ± 5.2			CN1CCN(c2ccc(C(=O)Nc3n[nH]c4ccc(Cc5cc(F)cc(F)c5)cc34)c(NC3CCOCC3)c2)CC1 [Entrectinib, entrectinib]			
52.5 ± 11.1			COc1cc(N2CCC(N3CCN(C)CC3)CC2)ccc1Nc1ncc(Cl)c(Nc2ccccc2P(C)(C)=O)n1 [Brigatinib, brigatinib]	moderate (inhibit ENT1 activity by more than 35% but less than 60%)		
46.9 ± 9.6			COC(=O)c1ccc2c(c1)NC(=O)/C2=C(\Nc1ccc(N(C)C(=O)CN2CCN(C)CC2)cc1)c1ccccc1 [Nintedanib, nintedanib]			
61.6 ± 8.1	No	247.5	C1=C/COCc2cc(ccc2OCCN2CCCC2)Nc2nccc(n2)-c2cccc(c2)COC/1 [Pacritinib, 11-(2-pyrrolidin-1-yl-ethoxy)-14,19-dioxa-5,7,26-triaza-tetracyclo[19.3.1.1(2,6).1(8,12)]heptacosa-1(25),2(26),3,5,8,10,12(27),16,21,23-decaene]	potent (inhibit ENT1 by more than 60%)		0.011
21.4 ± 2.7			CNC(=O)c1cc(Oc2ccc(NC(=O)Nc3ccc(Cl)c(C(F)(F)F)c3)c(F)c2)ccn1 [Regorafenib, regorafenib]			
54.0 ± 4.9			CCc1cc2c(cc1N1CCC(N3CCOCC3)CC1)C(C)(C)c1[nH]c3cc(C#N)ccc3c1C2=O [Alectinib, alectinib]	moderate (inhibit ENT1 activity by more than 35% but less than 60%)		
21.9 ± 13.3			N#CCC1(n2cc(-c3ncnc4[nH]ccc34)cn2)CN(C2CCN(C(=O)c3ccnc(C(F)(F)F)c3F)CC2)C1 [Itacitinib, itacitinib]	weak (decreased ENT1 activity by less than 35% and can thus be considered as weak ENT1 inhibitors)		
54.5 ± 2.4			CN(C)C/C=C/C(=O)Nc1cc2c(Nc3ccc(F)c(Cl)c3)ncnc2cc1O[C@H]1CCOC1 [Afatinib, afatinib]	moderate (inhibit ENT1 activity by more than 35% but less than 60%)		
43.9 ± 2.3			COc1cc2ncnc(Nc3ccc(F)c(Cl)c3)c2cc1NC(=O)/C=C/CN1CCCCC1 [Dacomitinib, dacomitinib]	moderate (inhibit ENT1 activity by more than 35% but less than 60%)		
25.0 ± 7.9			CCN1CCN(Cc2ccc(Nc3ncc(F)c(-c4cc(F)c5nc(C)n(C(C)C)c5c4)n3)nc2)CC1 [Abemaciclib, abemaciclib]	weak (decreased ENT1 activity by less than 35% and can thus be considered as weak ENT1 inhibitors)		
17.8 ± 10.2			CN(C)C(=O)c1cc2cnc(Nc3ccc(N4CCNCC4)cn3)nc2n1C1CCCC1 [Ribociclib, ribociclib]		failed to significantly alter ENT1 activity	
27.3 ± 10.9			CCCS(=O)(=O)Nc1ccc(F)c(C(=O)c2c[nH]c3ncc(-c4ccc(Cl)cc4)cc23)c1F [Vemurafenib, vemurafenib]	weak (decreased ENT1 activity by less than 35% and can thus be considered as weak ENT1 inhibitors)		
